Experimental data of several laboratories.
Compare with care: the assays were run in different laboratories.
Read-out: cell growth or viability

| SMILES | cell line | method | time | IC50 [nM] |
| --- | --- | --- | --- | --- |
| Nc1ccc(/C=C/C(=O)N2CCc3c(oc4c(-c5ccc(F)cc5)cc(-c5cnc(C(=O)N6CCC(F)(F)CC6)nc5)cc34)C2)cn1 | MIA PaCa-2 | CCK-8 | 72 h | 1360 |
| C=C(F)C(=O)N1CCN(c2nc(OC[C@@H]3CCCN3C)nc3c2CCN(c2cccc4cccc(Cl)c24)C3)C[C@@H]1CC#N | SW837 | ATP luminescence |  | 86.2 |
| COc1cc2c3c(n(CCCNCCO)c(=O)c2cc1OC)-c1nc2c(cc1C3=O)OCO2 | KMS-27 | MTS | 72 h | 141 |
| COc1ccc(F)cc1-c1ccc2nc(-c3ccc(F)cc3)cc(C(=O)Nc3ccccc3)c2c1 | MIA PaCa-2 | MTT | 48 h | > 50000 |
| Nc1ccc(/C=C/C(=O)N2CCc3c(oc4c(-c5ccc(F)cc5)cc(-c5ccc(C(=O)N6CCC(F)(F)CC6)nn5)cc34)C2)cn1 | MIA PaCa-2 | CCK-8 | 72 h | 230 |
| COc1ccc(-c2cc(C(=O)Nc3ccccc3)c3cc(-c4cccs4)ccc3n2)cc1 | MIA PaCa-2 | MTT | 48 h | > 50000 |
| CCNCCCn1c2c(c3cc(OC)c(OC)cc3c1=O)C(=O)c1cc3c(nc1-2)OCO3 | MOLT-4 | MTS | 72 h | 13 |
| Nc1ccc(/C=C/C(=O)N2CCc3c(oc4c(-c5ccc(F)cc5)cc(-c5ccc(C(=O)N6CCC(F)(F)CC6)cc5F)cc34)C2)cn1 | MIA PaCa-2 | CCK-8 | 72 h | 2660 |
| COc1cc2c3c(n(CCCNC(C)C)c(=O)c2cc1OC)-c1nc2c(cc1C3=O)OCO2 | KMS-27 | MTS | 72 h | 206 |
| COc1ccc(-c2cc(C(=O)Nc3ccccc3)c3cc(-c4cc(Cl)ccc4F)ccc3n2)cc1 | MIA PaCa-2 | MTT | 48 h | > 50000 |
| COc1cc2c3c(n(CCCN4CCOCC4)c(=O)c2cc1OC)-c1nc2c(cc1C3=O)OCO2 | KMS-27 | MTS | 72 h | 530 |
| C=CC(=O)N1CCN(c2nc(=O)n(-c3c(C)ccnc3C(C)C)c3nc(-c4c(O)cccc4F)c(F)cc23)[C@@H](C)C1 | MIA PaCa-2 | ATP luminescence |  | 23.5 |
| Cc1sc2c(c1C)C(c1ccc(Cl)cc1)=N[C@@H](CC(=O)NCCCCCCCCNC(=O)COc1cccc3c1C(=O)N(C1CCC(=O)NC1=O)C3=O)c1nnc(C)n1-2 (stereo partly shown) | MOLT-4 | ATP luminescence |  | 23 |
| COc1ccc(-c2cc(C(=O)Nc3ccccc3)c3cc(-c4cc(F)ccc4OC)ccc3n2)cc1 | MIA PaCa-2 | MTT | 48 h | > 50000 |
| [NH2][Pt]([NH2])([Cl])[Cl] | LNCaP | MTT | 72 h | 10200 |
| COc1ccc(-c2cc(C(=O)Nc3ccccc3)c3cc(-c4cnc(Cl)c(C)c4)ccc3n2)cc1 | MIA PaCa-2 | MTT | 48 h | > 50000 |
| Nc1ccc(/C=C/C(=O)N2CCc3c(oc4c(-c5ccc(F)cc5)cc(-c5ccc(C(=O)N6CCOCC6)nn5)cc34)C2)cn1 | MIA PaCa-2 | CCK-8 | 72 h | 460 |
| COc1cc2c3c(n(CCCn4ccnc4)c(=O)c2cc1OC)-c1nc2c(cc1C3=O)OCO2 | KMS-27 | MTS | 72 h | 238 |
| COc1ccc(-c2cc(C(=O)Nc3ccccc3)c3cc(-c4cc(C)ccc4F)ccc3n2)cc1 | MIA PaCa-2 | MTT | 48 h | > 50000 |
